Laboratory results: ChEMBL document CHEMBL4725393, “Prodrug Strategies to Improve the Solubility of the HCV NS5A Inhibitor Pibrentasvir (ABT-530)” (J Med Chem, 2020)
Values after ≈ are worked out from the molar mass of the structure shown.

Assays:
[1] = Cmax in CD1 mouse assessed as pibrentasvir1 level at 6 mg/kg, po measured up to 24 hrs; type: ADME, organism-based; set-up: route oral, dose 6 mg/kg, time <=24; settings: in vivo
Method in brief: (§1)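 CD-1 mice with free access to food and water received an oral gavage of prodrug or PIB at 10 mL/kg in 0.2% HPMC. The dose was adjusted for prodrug MW to equal 6 mg/kg PIB. K2EDTA blood was drawn at 0.25, 0.5, 1, 3, 6, 9, 12 and 24 h. Plasma was spun at 3200 x g for 5 min at ~4°C and stored below -15°C. PIB and prodrug were measured; AUC in ng·h/mL, Cmax in ng/mL.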

[2] = AUC in CD1 mouse assessed as pibrentasvir1 level at 6 mg/kg, po measured up to 24 hrs; type: ADME, organism-based; set-up: route oral, dose 6 mg/kg, time <=24; settings: in vivo; method in brief: as §1
[3] = Solubility in FeSSIF at pH 5; type: physicochemical
Method in brief: (§2)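 For equilibrium solubility, excess solid was added to 3–4 mL of medium, in triplicate. Suspension pH was read after equilibration. Solids were removed by centrifugation at 4000 rpm at 25 °C, and the supernatant was passed through a 0.45 µm filter, discarding the first 2 mL. The filtrate was quantified by HPLC against standard curves.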

[4] = Equilibrium solubility of compound at pH 7.4 incubated for 24 to 48 hrs by HPLC analysis; type: physicochemical; settings: buffer, time 24-48 hrs; method in brief: as §2
[5] = AUC in beagle dog assessed as pibrentasvir1 level at 40 mg, po measured up to 24 hrs; type: ADME, organism-based, Canis lupus familiaris; set-up: route oral, dose 40 mg, time <=24; settings: in vivo
Method in brief: (§3)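 The dose equalled 40 mg PIB after adjustment for prodrug MW. Food was returned at 12 h. K2EDTA plasma was sampled at 0.25–24 h. Cmax is in ng/mL and AUC in ng·h/mL.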

[6] = Equilibrium solubility of compound at pH 1 incubated for 24 to 48 hrs by HPLC analysis; type: physicochemical; settings: buffer, time 24-48 hrs; method in brief: as §2
[7] = Half life of compound at pH 7.4 at 125 ug/ml at 37 degC by HPLC analysis; type: physicochemical; settings: dose 125 µg/ml
[8] = AUC in cynomolgus monkey at 2 mg/kg, po measured up to 12 hrs; type: ADME, organism-based, Macaca fascicularis; set-up: route oral, dose 2 mg/kg, time <=12; settings: in vivo
Method in brief: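 Female cynomolgus monkeys were fasted overnight and dosed by gastric intubation with a suspension in 0.5% HPMC at 0.5 mL/kg. The dose was MW-adjusted to 2 mg/kg PIB equivalent, and food was returned at 4 h. Plasma was collected at intervals up to 12 h and assayed for PIB and prodrug to give AUC in ng·h/mL.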

[9] = Stability of compound at pH 1 assessed as prodrug remaining level at 125 ug/ml incubated for 24 hrs by HPLC analysis; type: physicochemical; settings: buffer, pH 1, 24 h, at 125 µg/mL
Method in brief: (§4)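 A DMSO stock of about 1.25 mg/mL was diluted into 0.1 N HCl (pH 1) or 50 mM phosphate buffer (pH 7.4), giving final concentrations of ~125 µg/mL prodrug and 10% DMSO. The solution was filtered and held at 37 °C in the HPLC autosampler, with injections at several times over 24 h. Percent remaining was calculated from prodrug peak area relative to t0.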

[10] = Stability of compound at pH 7.4 assessed as prodrug remaining level at 125 ug/ml incubated for 24 hrs by HPLC analysis; type: physicochemical; settings: buffer, pH 7.4, 24 h, at 125 µg/mL; method in brief: as §4
[11] = Cmax in beagle dog assessed as pibrentasvir1 level at 40 mg, po measured up to 24 hrs; type: ADME, organism-based, Canis lupus familiaris; set-up: route oral, dose 40 mg, time <=24; settings: in vivo; method in brief: as §3
[12] = AUC in CD1 mouse assessed as pibrentasvir1 level at 3 mg/kg, po measured up to 24 hrs; type: ADME, organism-based; set-up: route oral, dose 3 mg/kg, time <=24; settings: in vivo
Method in brief: (§5)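 CD-1 mice, fed ad libitum, were dosed orally at a prodrug-MW-adjusted dose equal to 3 mg/kg PIB, as a solution or suspension. Serial K2EDTA blood samples were taken from 0.25 to 24 h. Plasma was separated by centrifugation and kept frozen. PIB and prodrug levels were reported as Cmax (ng/mL) and AUC (ng·h/mL).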

[13] = AUC in beagle dog at 40 mg, po measured up to 24 hrs; type: ADME, organism-based, Canis lupus familiaris; set-up: route oral, dose 40 mg, time <=24; settings: in vivo; method in brief: as §3
[14] = Cmax in CD1 mouse assessed as pibrentasvir1 level at 3 mg/kg, po measured up to 24 hrs; type: ADME, organism-based; set-up: route oral, dose 3 mg/kg, time <=24; settings: in vivo; method in brief: as §5
[15] = Cmax in CD1 mouse at 3 mg/kg, po measured up to 24 hrs; type: ADME, organism-based; set-up: route oral, dose 3 mg/kg, time <=24; settings: in vivo; method in brief: as §5
[16] = Cmax in beagle dog at 40 mg, po measured up to 24 hrs; type: ADME, organism-based, Canis lupus familiaris; set-up: route oral, dose 40 mg, time <=24; settings: in vivo; method in brief: as §3
[17] = AUC in CD1 mouse at 3 mg/kg, po measured up to 24 hrs; type: ADME, organism-based; set-up: route oral, dose 3 mg/kg, time <=24; settings: in vivo; method in brief: as §5

Row | SMILES | Cmax [1] [ng/mL] | AUC [2] [ng·h/mL] | solubility [3] [µg/mL] | solubility thermodynamic [4] [µg/mL] | AUC [5] [ng·h/mL] | solubility thermodynamic [6] [µg/mL] | half-life at 125 ug/ml [7] [h] | AUC at 12 h [8] [ng·h/mL] | Stabilty [9] [%] | Stabilty [10] [%] | Cmax [11] [ng/mL] | AUC [12] [ng·h/mL] | AUC at 24 h [13] [ng·h/mL] | Cmax [14] [ng/mL] | Cmax [15] [ng/mL] | Cmax [16] [ng/mL] | AUC at 24 h [17] [ng·h/mL]
1 | COC(=O)N[C@H](C(=O)N1CCC[C@H]1c1nc2cc(F)c([C@H]3CC[C@H](c4cc5nc([C@@H]6CCCN6C(=O)[C@@H](NC(=O)OC)[C@@H](C)OC)n(COC(=O)CC(C)(C)c6c(C)cc(C)cc6OP(=O)(O)O)c5cc4F)N3c3cc(F)c(N4CCC(c5ccc(F)cc5)CC4)c(F)c3)cc2[nH]1)[C@@H](C)OC | 1210 | 20600 | 794 (≈ 556 µM) | 0.5 (≈ 0.35 µM) | 3210 | 572 (≈ 401 µM) | > 72 | 240 | 87 | 100 | 249 |  |  |  |  |  | 
2 | COC(=O)N[C@H](C(=O)N1CCC[C@H]1c1nc2cc(F)c([C@H]3CC[C@H](c4cc5nc([C@@H]6CCCN6C(=O)[C@@H](NC(=O)OC)[C@@H](C)OC)n(COC(=O)[C@@H](N)C(C)C)c5cc4F)N3c3cc(F)c(N4CCC(c5ccc(F)cc5)CC4)c(F)c3)cc2[nH]1)[C@@H](C)OC |  |  | > 1000 | < 0.1 | 3940 | > 1000 |  |  | 78 | 5 | 379 | 2340 | 568 | 129 |  |  | 
3 | COC(=O)N[C@H](C(=O)N1CCC[C@H]1c1nc2cc(F)c([C@H]3CC[C@H](c4cc5c(cc4F)nc([C@@H]4CCCN4C(=O)[C@@H](NC(=O)OC)[C@@H](C)OC)n5COP(=O)(O)O)N3c3cc(F)c(N4CCC(c5ccc(F)cc5)CC4)c(F)c3)cc2[nH]1)[C@@H](C)OC |  |  |  | > 4000 | 1470 | > 4000 |  |  | 100 | 100 | 152 | 278 | 93 | 17 | 2.2 | 20 | 12.6
4 | COC(=O)N[C@H](C(=O)N1CCC[C@H]1c1nc2cc(F)c([C@H]3CC[C@H](c4cc5nc([C@@H]6CCCN6C(=O)[C@@H](NC(=O)OC)[C@@H](C)OC)n(COP(=O)(O)O)c5cc4F)N3c3cc(F)c(N4CCC(c5ccc(F)cc5)CC4)c(F)c3)cc2[nH]1)[C@@H](C)OC |  |  |  | 6.4 (≈ 5.23 µM) | 429 | 37.3 (≈ 30.5 µM) | > 72 | 160 | 100 | 100 | 55 | 2660 |  | 141 |  |  | 
5 | COC(=O)N[C@H](C(=O)N1CCC[C@H]1c1nc2cc(F)c([C@H]3CC[C@H](c4cc5nc([C@@H]6CCCN6C(=O)[C@@H](NC(=O)OC)[C@@H](C)OC)n(COC(=O)[C@@H](NC(=O)COP(=O)(O)O)C(C)C)c5cc4F)N3c3cc(F)c(N4CCC(c5ccc(F)cc5)CC4)c(F)c3)cc2[nH]1)[C@@H](C)OC |  |  |  | 0.7 (≈ 0.507 µM) | 1210 | 186 (≈ 135 µM) | < 24 |  | 97 | 31 | 112 | 3710 |  | 216 |  |  | 
